# Screening results (PubChem BioAssay)
# Yeast growth inh – growth inhibitors of yeast BB579 in restrictive medium, primary screen, yeast lifespan-shortening project, S. cerevisiae; OD615, 48 h; inhibition, % at 10 µM; 140,000 compounds, 0.51% hits;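 active means inhibition above a set limit, 3 SD over the mean compound inhibition, cut at about 44% in these data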
#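 controls = amphotericin B 10 µg/mL, positive | assay system = DeaD yeast strain BB579 | schedule = 48 h compound exposure at 30 °C after 4 h preincubation | detection = OD615 turbidity measurement | medium = restrictive CSMM-D medium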
# WT yeast gro inh – growth inhibition of WT strain, primary screen, mitochondrial fusion inhibitor project, WT and mutant strains, chemical genetic | mitochondrial fusion phenotypic screen | inhibition, % at 10 µM | 190,000 compounds, 2.1% hits | AID 1362, 2008; in the data active means inhibition above about 58%; tested in S. cerevisiae
# Cl transport mod – KCC2 cotransporter modulators, thallium flux, primary screen, cell-based, HEK293 KCC2, FluoZin-2 fluorescence, MLSMR; 190,000 compounds, 2.2% hits; KCC2 cells, thallium flux FluoZin-2 fluorescence; B-score of Tl+ flux slope (higher = more flux/activation; lower = inhibition) at 10 µM; Solute carrier family 12 member 5 (Homo sapiens), Q9H2X9;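 active means thallium flux slope and its plate-corrected score both differing from the plate sample mean at a set confidence after two filtering rounds, in either direction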;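 further: slope of fluorescence scaled to starting intensity during 10 to 20 s after thallium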
# RAM inhibit – inhibitors of the yeast RAM network, primary screen, dse1pr::URA3 reporter, 5-FOA selection | S. cerevisiae dse1pr::URA3 reporter, 5-FOA growth OD615, 2 d; analog-sensitive cbk1-as2 kinase mutant strain | inhibition, % at 50 µM | 190,000 compounds, 1.8% hits;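 active means inhibition above a set limit, 3 SD over mean compound inhibition, cut at about 8.4% in these data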;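 further: 0% = DMSO-only wells with no growth and 100% = 10 µM 1-NA-PP1 full growth; inhibition rescues growth on 5-FOA so higher OD means more RAM inhibition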
# Yeast life ext – compounds extending yeast replicative lifespan, primary screen, S. cerevisiae, OD615. S. cerevisiae growth with nicotinamide; deaD strain in restrictive glucose medium. inhibition of the nicotinamide effect, % at 10 µM. 130,000 compounds, 0.68% hits. AID 775, 2007;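 active means inhibition above a set limit, placed 3 SD over the median of all compounds, cut at about 26% in these data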;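 further: 0% = nicotinamide-treated wells and 100% = cells grown without nicotinamide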
#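 Test system – modified budding yeast, DeaD strain · Compound – single dose 10 µM compound, 0.25% DMSO · Times – culture preincubation 4 h, compound exposure 48 h, both 30 °C · Detection – optical density (absorbance) at 615 nm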
# KCC2 sec1 – KCC2 modulators in sodium-free buffer, confirmation, cell-based, HEK293 KCC2, thallium flux, secondary assay; shares compounds with Cl transport mod; FluoZin2 fluorescence; hits give high values; normalised thallium flux (F/F0 slope) at 10 µM; 3,700 compounds, 15% hits; AID 1713, 2009;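 active means thallium flux slope above the same plate's solvent-only control mean plus 3 SD; inconclusive means the two replicate wells disagree; inactive means no significant difference from solvent-only control wells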
# KCC2 bumet counter – thallium flux persisting under bumetanide in KCC2 cells, confirmation, counter-screen for KCC2 modulator project, cell-based, HEK293 KCC2, FluoZin2, secondary assay 3; 3,700 compounds, 49% hits; normalized thallium flux at 10 µM; shares compounds with Cl transport mod; HEK293-KCC2 + bumetanide/ouabain; hits give high values;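 active means thallium entry rate above the same plate's blocked-transporter control wells by more than 3 SD; inconclusive means the two repeat wells disagree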;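 further: raw slope of fluorescence over initial fluorescence between 10 and 20 s after thallium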
# KCC2 sec2 – KCC2 modulators without ouabain present, confirmation, cell-based, HEK293 KCC2, thallium flux, FluoZin2, secondary assay 2; shares compounds with Cl transport mod; thallium flux FluoZin2 fluorescence; actives lie on both sides; F/F0 rise rate, 10–20 s post-thallium; normalized thallium flux at 10 µM; 3,700 compounds, 23% hits; AID 1715, 2009;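 active means thallium flux slope more than 3 SD above or below the plate's solvent-only control mean, mostly below; inconclusive means the two repeat wells disagreed; inactive means no significant shift from solvent-only controls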;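 further: raw slope with 0.1% DMSO as baseline and bumetanide as block control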
# HEK counter1 – thallium flux modulation in parental HEK cells, confirmation, counter-screen for KCC2 modulator project, cell-based, counterscreen 1; HEK293 parental cells, thallium flux FluoZin2, ouabain; baseline-ratio fluorescence slope, 10–20 s after thallium; 3,700 compounds, 46% hits; thallium flux rate (normalised fluorescence) at 10 µM; shares compounds with Cl transport mod;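 active means thallium flux rate significantly above the same plate's solvent-only control wells, beyond their mean plus 3 SD; inconclusive means the two replicate wells gave conflicting results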
# KCC2 retest ouab – KCC2 inhibitors and activators, ouabain retest, confirmation, HEK-KCC2 cells; shares compounds with Cl transport mod; HEK293-KCC2, thallium flux FluoZin2 fluorescence; bidirectional: low = inhibitor, high = activator; raw Tl+ flux slope (below DMSO = inhibition, above = activation) at 10 µM; 3,700 compounds, 48% hits;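 active means thallium flux slope beyond 3 SD from same-plate DMSO control mean in most replicates, usually higher, sometimes lower; inconclusive means repeat tests gave conflicting results; inactive means no significant difference from controls in most replicates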;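 further: slope of initial-normalized fluorescence between seconds 10 and 20 after thallium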
# HEK293 Tl flux2 – native HEK Tl+ uptake effects, second counter-screen – HEK cells, counterscreen 2, counter-screen for KCC2 modulator project, confirmation | AID 1718, 2009 | HEK293 parental, thallium flux FluoZin-2 fluorescence slope | 3,700 compounds, 33% hits | shares compounds with Cl transport mod | thallium flux slope at 10 µM;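 active means thallium flux slope above the same plate's solvent-control mean plus 3 SD in both duplicate wells; inconclusive means duplicate wells that disagreed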;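 further: run without ouabain in cells lacking the KCC2 cotransporter; slope of fluorescence scaled to its starting value between 10 and 20 s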
# Active calls of the source: *; ? = inconclusive; nt = no result given. Hits are enriched below; roughly 5.5% of the tested compounds scored in any of these assays.
SMILES,Yeast growth inh,WT yeast gro inh,Cl transport mod,RAM inhibit,Yeast life ext,KCC2 sec1,KCC2 bumet counter,KCC2 sec2,HEK counter1,KCC2 retest ouab,HEK293 Tl flux2
COc1ccc(NC(=O)c2ccc(COc3ccccc3)o2)cc1,-4,-5,-4.4*,4,-15,0.0073,0.0048,0.029,0.0064,?,0.0098
COc1ccc(-c2nc3c(c(=O)[nH]c(=O)n3Cc3ccccc3)n2C)cc1,-20,-20,nt,2,-6,nt,nt,nt,nt,nt,nt
Cc1ccc(S(=O)(=O)N2CCC(C(=O)NNC(=O)c3ccc(F)cc3)CC2)cc1,nt,-1,-0.66,3,nt,nt,nt,nt,nt,nt,nt
COCCn1c(COc2ccc(C)cc2)nc2ccccc21,-39,6,-2.6,1,-17,nt,nt,nt,nt,nt,nt
O=C(CCC(=O)OCC(F)(F)C(F)F)Nc1ccc(Cl)cc1,2,15,8.3*,2,-3,0.0071,0.0051,?,0.0079,0.018,0.0098
COCC(C)n1c(C)cc(C(=O)CSc2ccc(NC(C)=O)cc2)c1C (stereo not drawn),-40,-15,-5.8*,1,-4,0.0082,0.0056,0.035,0.0079,0.02,0.012
CN(C)c1ccc(/C=N/NC(=O)c2ccco2)cc1,-21,12,0.28,0,-3,nt,nt,nt,nt,nt,nt
O=C1Nc2ccccc2C12OCCS2 (stereo not drawn),-39,4,nt,0,5,nt,nt,nt,nt,nt,nt
S=C(Nc1ccc(Cl)cc1Cl)NC1CCN(Cc2ccccc2)CC1,-26,32,-3.7*,0,1,0.0074,?,0.029,0.0079,0.021*,?
CCOc1cc(/C=N/NC(=O)CN(CCc2ccccc2)S(=O)(=O)c2ccc(NC(C)=O)cc2)ccc1O,10,9,-6.4*,1,-6,0.0073,0.0051,0.036,0.0042,?,0.01
COc1ccc(CNC(=S)Nc2cc(C)ccc2C)cc1,-42,46,-1,2,-15,nt,nt,nt,nt,nt,nt
O=C(COc1ccccc1)Nc1nnc(-c2ccc3c(c2)CCCC3)o1,-15,63,8.8*,3,-6,?,0.061*,0.035,0.024*,0.041*,0.012*
Cc1cccc(NS(=O)(=O)c2cc(C(=O)NCCC3=CCCCC3)ccc2Cl)c1,-19,8,0.051,5,-7,nt,nt,nt,nt,nt,nt
c1ccc2oc(-c3ccc(Nc4nc(N5CCCC5)nc(N5CCOCC5)n4)cc3)nc2c1,nt,8,0.28,8,nt,nt,nt,nt,nt,nt,nt
CC(C)CCn1c(=S)[nH]c2ncccc2c1=O,0,11,51*,4,6,0.012*,0.08*,0.075*,0.067*,0.073*,0.059*
Cc1sc2nnn(CC(=O)N3CCN(C(=O)c4ccco4)CC3)c(=O)c2c1C,nt,nt,1.1,nt,nt,nt,nt,nt,nt,nt,nt
